Key:
ABCG2 [1] = target: T1, ABCG2 (Homo sapiens, UniProt Q9UNQ0); experiment: Inhibition of ABCG2 (unknown origin)-mediated mitoxantrone efflux expressed in HEK293 cells at 5 to 10 uM after 30 mins by flow cytometric analysis relative to control; format: cell-based; conditions: HEK293 cells expressing ABCG2, probe mitoxantrone, read-out: Imax
T1 sequence (Q9UNQ0 whole entry): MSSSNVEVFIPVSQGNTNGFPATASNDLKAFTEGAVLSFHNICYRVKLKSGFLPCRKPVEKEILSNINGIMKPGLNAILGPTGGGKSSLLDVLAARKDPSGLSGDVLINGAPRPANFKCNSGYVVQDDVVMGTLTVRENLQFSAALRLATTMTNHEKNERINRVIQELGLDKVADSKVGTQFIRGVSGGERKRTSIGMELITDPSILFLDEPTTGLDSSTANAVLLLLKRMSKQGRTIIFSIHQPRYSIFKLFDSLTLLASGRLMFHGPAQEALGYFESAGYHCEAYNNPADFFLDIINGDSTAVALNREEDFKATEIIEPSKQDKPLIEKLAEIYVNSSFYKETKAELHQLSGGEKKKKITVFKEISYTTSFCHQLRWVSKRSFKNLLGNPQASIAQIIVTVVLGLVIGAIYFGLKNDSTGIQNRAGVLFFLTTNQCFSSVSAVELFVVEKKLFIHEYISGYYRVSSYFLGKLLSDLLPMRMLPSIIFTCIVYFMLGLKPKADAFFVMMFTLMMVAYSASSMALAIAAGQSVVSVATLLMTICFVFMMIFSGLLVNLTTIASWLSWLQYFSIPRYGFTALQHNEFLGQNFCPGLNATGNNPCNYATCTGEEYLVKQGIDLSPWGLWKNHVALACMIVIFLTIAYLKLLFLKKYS

[2] = target: T2, Broad substrate specificity ATP-binding cassette transporter ABCG2 (Homo sapiens, UniProt Q9UNQ0); experiment: Binding affinity to ABCG2 (unknown origin) expressed in HEK293 cells assessed as modulation of 5D3 binding at 2 uM after 45 mins by flow cytometric analysis relative to Ko143; format: cell-based; conditions: hek293, 0.75 h
T2 sequence (Q9UNQ0 whole entry): T1 sequence (Q9UNQ0 whole entry)
Summary of the method: (§1)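 5D3 shift assay on ABCG2-transfected HEK293 cells (0.5 × 10^6 cells/tube) in PBS with 0.5% BSA. Compound at 2 or 5 μM plus 5D3 anti-ABCG2 antibody or isotype control (1 μg/mL), 45 min at 37 °C. Anti-mouse Alexa Fluor 488 secondary (3 μg/mL), 30 min at 37 °C. Binding read by flow cytometry, expressed relative to 2 μM Ko143 (100%). Mean ± SD of ≥3 independent experiments.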

[3] = target: T2, Broad substrate specificity ATP-binding cassette transporter ABCG2; experiment: Inhibition of ABCG2 (unknown origin)-mediated mitoxantrone efflux expressed in HEK293 cells after 30 mins by flow cytometric analysis; format: cell-based
[4] = target: T2, Broad substrate specificity ATP-binding cassette transporter ABCG2; experiment: Binding affinity to ABCG2 (unknown origin) expressed in HEK293 cells assessed as modulation of 5D3 binding at 5 uM after 45 mins by flow cytometric analysis relative to Ko143; format: cell-based; conditions: hek293, 0.75 h; summary of the method: as §1
[5] = target: T2, Broad substrate specificity ATP-binding cassette transporter ABCG2; experiment: Inhibition of human ABCG2 ATPase activity expressed in Sf9 insect cell membranes at 2 uM after 30 mins by colorimetric analysis relative to basal control in presence of sodium orthovanadate; conditions: sf9, 0.5 h
Summary of the method: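 Basal vanadate-sensitive ATPase assay on cholesterol-loaded membranes from human ABCG2-expressing Sf9 cells (0.5 mg/mL; 10 μg/sample). Buffer: 50 mM Tris-HCl, 50 mM NaCl, pH 8.0, with azide, ouabain, DTT and EGTA, ± 0.33 mM orthovanadate. Compound at 2 μM, or substrates nilotinib 0.1 μM, quercetin 2 μM, prazosin 20 μM. ATP-Mg 3.9 mM, 30 min at 37 °C. Phosphate read by molybdate/ascorbate at 880 nm.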

ABCG2 [6] = target: T1, ABCG2; experiment: Inhibition of ABCG2-mediated mitoxantrone efflux in mitoxantrone-selected human H460 cells at 5 to 10 uM after 30 mins by flow cytometric analysis relative to control; format: cell-based; conditions: probe mitoxantrone, read-out: Imax
[7] = target: T2, Broad substrate specificity ATP-binding cassette transporter ABCG2; experiment: Inhibition of human ABCG2 expressed in Sf9 insect cell membranes assessed as inhibition of quercetin-stimulated ATPase activity after 30 mins by colorimetric analysis in presence of sodium orthovanadate; conditions: for inhibition (INH): human, sf9, 0.5 h
Summary of the method: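 Quercetin (2 μM)-stimulated vanadate-sensitive ATPase assay on cholesterol-loaded ABCG2 Sf9 membranes (10 μg/sample) in Tris/NaCl buffer, pH 8.0. Compound at 0.01, 0.03, 0.5 and 2 μM. ATP-Mg 3.9 mM, 30 min at 37 °C. Released phosphate read colorimetrically at 880 nm. IC50 estimated as 50% inhibition of initial activity; three independent experiments.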

[8] = target: T2, Broad substrate specificity ATP-binding cassette transporter ABCG2; experiment: Inhibition of ABCG2-mediated mitoxantrone efflux in mitoxantrone-selected human H460 cells after 30 mins by flow cytometric analysis; format: cell-based
[9] = target: Multidrug resistance-associated protein 1 (Homo sapiens, UniProt P33527); experiment: Inhibition of ABCC1 (unknown origin)-mediated calcein-AM efflux expressed in HEK293 cells at 5 uM after 30 mins by flow cytometric analysis; format: cell-based; conditions: hek293, 0.5 h
ABCG2 [10] = target: T1, ABCG2; experiment: Inhibition of ABCG2 (unknown origin)-mediated pheophorbide A efflux expressed in HEK293 cells at 1 to 5 uM after 30 mins by flow cytometric analysis relative to control; format: cell-based; conditions: HEK293 cells expressing ABCG2, probe pheophorbide A, read-out: Imax
Summary of the method: (§2)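 Cells seeded at 1.5 × 10^5 cells/well and grown 48 h were exposed to BODIPY-prazosin (0.2 μM) or pheophorbide A (2 μM) for 30 min at 37 °C with or without compound. After washing and trypsinization, intracellular fluorescence was read by flow cytometry (FL4, ≥10 000 events). Percent inhibition = (C−M)/(Cev−M)×100, where Cev is from ABCG2-negative control cells.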

[11] = target: T2, Broad substrate specificity ATP-binding cassette transporter ABCG2; experiment: Inhibition of ABCG2 (unknown origin)-mediated BODIPY-prazosin efflux expressed in HEK293 cells at 1 to 5 uM after 30 mins by flow cytometric analysis; format: cell-based; conditions: hek293, 0.5 h; summary of the method: as §2
[12] = target: ATP-dependent translocase ABCB1 (Homo sapiens, UniProt P08183); experiment: Inhibition of ABCB1 (unknown origin)-mediated rhodamine 123 efflux expressed in mouse NIH/3T3 cells at 5 uM after 30 mins by flow cytometric analysis; format: cell-based; conditions: nih/3t3, 0.5 h
Chain of ATP-dependent translocase ABCB1 (P08183 whole entry): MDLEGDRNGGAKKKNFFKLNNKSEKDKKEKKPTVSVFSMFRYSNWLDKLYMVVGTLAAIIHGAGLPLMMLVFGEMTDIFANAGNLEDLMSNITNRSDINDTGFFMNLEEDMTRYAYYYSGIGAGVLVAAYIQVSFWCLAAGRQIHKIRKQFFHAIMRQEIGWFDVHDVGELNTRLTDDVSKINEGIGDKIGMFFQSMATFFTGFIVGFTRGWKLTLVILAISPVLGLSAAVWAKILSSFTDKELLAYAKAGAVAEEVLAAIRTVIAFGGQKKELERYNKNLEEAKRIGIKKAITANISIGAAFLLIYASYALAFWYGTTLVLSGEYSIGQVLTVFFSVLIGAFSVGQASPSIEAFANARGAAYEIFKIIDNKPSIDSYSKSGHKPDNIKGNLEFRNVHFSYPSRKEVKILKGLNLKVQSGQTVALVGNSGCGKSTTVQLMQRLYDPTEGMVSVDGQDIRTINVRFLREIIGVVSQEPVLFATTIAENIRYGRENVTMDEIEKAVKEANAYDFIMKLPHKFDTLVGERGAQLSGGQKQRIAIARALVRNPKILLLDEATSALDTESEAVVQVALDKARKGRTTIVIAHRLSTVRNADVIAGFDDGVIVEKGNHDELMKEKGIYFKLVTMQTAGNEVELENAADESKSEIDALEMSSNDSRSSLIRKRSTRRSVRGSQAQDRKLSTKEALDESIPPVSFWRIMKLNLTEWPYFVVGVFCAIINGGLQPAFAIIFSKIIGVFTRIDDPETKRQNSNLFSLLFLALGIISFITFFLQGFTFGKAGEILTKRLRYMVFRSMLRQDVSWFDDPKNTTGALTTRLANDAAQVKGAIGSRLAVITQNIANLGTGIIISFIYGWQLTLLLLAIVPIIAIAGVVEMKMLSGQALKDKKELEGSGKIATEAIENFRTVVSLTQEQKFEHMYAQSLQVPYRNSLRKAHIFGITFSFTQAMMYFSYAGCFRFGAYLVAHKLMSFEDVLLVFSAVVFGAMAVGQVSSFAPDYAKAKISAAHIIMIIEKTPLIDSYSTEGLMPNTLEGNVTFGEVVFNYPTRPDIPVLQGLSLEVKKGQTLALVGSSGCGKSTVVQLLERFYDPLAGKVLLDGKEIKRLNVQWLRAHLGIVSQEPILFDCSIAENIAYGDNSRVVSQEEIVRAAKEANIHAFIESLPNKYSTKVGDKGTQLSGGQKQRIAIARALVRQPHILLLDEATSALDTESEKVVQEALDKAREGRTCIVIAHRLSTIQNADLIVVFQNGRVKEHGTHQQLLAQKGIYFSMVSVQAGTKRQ

Chain of Multidrug resistance-associated protein 1 (P33527 whole entry): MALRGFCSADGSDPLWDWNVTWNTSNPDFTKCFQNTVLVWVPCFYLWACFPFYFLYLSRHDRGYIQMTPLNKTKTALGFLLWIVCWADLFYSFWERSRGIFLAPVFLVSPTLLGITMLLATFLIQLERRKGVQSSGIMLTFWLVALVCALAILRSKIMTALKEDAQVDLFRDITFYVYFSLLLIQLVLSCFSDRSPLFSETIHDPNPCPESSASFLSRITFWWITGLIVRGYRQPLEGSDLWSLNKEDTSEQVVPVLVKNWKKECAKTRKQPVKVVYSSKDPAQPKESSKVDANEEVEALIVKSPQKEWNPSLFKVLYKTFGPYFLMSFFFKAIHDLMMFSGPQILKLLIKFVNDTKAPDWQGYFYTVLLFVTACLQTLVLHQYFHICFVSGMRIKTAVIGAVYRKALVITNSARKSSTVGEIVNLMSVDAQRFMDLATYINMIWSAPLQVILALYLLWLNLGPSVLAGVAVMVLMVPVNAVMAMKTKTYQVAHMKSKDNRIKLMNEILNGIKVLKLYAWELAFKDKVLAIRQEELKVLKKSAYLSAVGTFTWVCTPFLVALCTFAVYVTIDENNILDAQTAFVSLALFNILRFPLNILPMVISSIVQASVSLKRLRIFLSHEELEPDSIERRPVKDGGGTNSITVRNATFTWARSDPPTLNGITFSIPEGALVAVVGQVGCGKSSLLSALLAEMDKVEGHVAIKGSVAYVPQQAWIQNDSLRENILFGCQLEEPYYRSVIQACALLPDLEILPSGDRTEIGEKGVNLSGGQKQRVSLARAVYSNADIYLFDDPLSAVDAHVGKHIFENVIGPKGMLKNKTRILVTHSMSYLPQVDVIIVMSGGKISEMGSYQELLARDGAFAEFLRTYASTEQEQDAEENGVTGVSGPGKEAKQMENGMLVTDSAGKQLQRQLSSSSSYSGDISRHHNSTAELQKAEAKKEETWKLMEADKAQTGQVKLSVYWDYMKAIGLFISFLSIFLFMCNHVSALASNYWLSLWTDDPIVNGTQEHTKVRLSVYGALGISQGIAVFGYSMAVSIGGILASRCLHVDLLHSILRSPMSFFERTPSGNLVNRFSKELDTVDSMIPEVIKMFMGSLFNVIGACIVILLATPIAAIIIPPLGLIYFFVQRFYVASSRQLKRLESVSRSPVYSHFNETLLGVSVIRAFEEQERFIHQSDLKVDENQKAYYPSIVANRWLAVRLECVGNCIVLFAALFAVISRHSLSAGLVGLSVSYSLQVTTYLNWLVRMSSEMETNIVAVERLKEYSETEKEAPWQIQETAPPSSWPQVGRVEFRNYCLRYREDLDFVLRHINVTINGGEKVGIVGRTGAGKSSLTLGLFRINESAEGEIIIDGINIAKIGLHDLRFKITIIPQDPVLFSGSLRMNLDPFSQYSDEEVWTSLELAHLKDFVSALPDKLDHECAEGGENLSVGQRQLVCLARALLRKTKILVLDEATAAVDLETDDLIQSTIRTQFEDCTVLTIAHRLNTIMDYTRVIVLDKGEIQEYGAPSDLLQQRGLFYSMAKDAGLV

| SMILES | Emax at 0.5 h (ABCG2 [1]) [%] | Activity [2] [%] | EC50 [3] [nM] | Activity [4] [%] | inhibition (INH) [5] | Emax at 0.5 h (ABCG2 [6]) [%] | IC50 [7] [nM] | inhibition (INH) [7] | EC50 [8] [nM] | inhibition (INH) [9] | Emax at 0.5 h (ABCG2 [10]) [%] | inhibition (INH) [11] | inhibition (INH) [12] |
| --- | --- | --- | --- | --- | --- | --- | --- | --- | --- | --- | --- | --- | --- |
| COc1ccc2[nH]cc(CCN(C)Cc3cc(=O)c4c(OCc5ccc(Br)cc5)cccc4o3)c2c1 | 75 | 82.3 | 1130 | 102.5 | Active | 106 | 820 | Dose-dependent effect | 600 |  |  |  |  |
| O=C(NCc1cn(Cc2ccc(Br)cc2)nn1)c1cc(=O)c2c(OCc3ccc(Br)cc3)cccc2o1 | 95 | 78.7 | 570 | 91.8 | Not Active | 76 | 930 | Dose-dependent effect | 710 |  |  |  |  |
| CN(CCc1cn(C)c2ccccc12)C(=O)c1cc(=O)c2cc(OCc3ccc(Br)cc3)ccc2o1 | 50 | 40.9 | 2060 | 72.1 | Not Active | 61 | > 2000 | Dose-dependent effect | 2150 |  |  |  |  |
| COc1ccc2[nH]cc(CCNC(=O)c3cc(=O)c4cc(OCc5ccc(Br)cc5)ccc4o3)c2c1 | 108 | 93.3 | 290 | 99.9 | Not Active | 109 | 530 | Dose-dependent effect | 100 | Not Active | 80 | Active | Not Active |
| COc1ccc2[nH]cc(CCN(C)C(=O)c3cc(=O)c4c(OCc5ccc(Br)cc5)cccc4o3)c2c1 | 101 | 82.8 | 960 | 97.4 | Active | 96 | > 2000 | Dose-dependent effect | 530 | Not Active | 80 | Active | Not Active |
| O=C(NCc1cn(Cc2ccccc2)nn1)c1cc(=O)c2c(OCc3ccc(Br)cc3)cccc2o1 | 78 | 74.3 | 1520 | 95.4 | Not Active | 76 | 430 | Dose-dependent effect | 500 |  |  |  |  |
| CN(CCc1cn(C)c2ccccc12)C(=O)c1cc(=O)c2c(OCc3ccc(Br)cc3)cccc2o1 | 88 | 76.4 | 1000 | 98.9 | Active | 84 | > 2000 | Dose-dependent effect | 500 | Not Active | 80 | Active | Not Active |
| CN(CCc1c[nH]c2ccccc12)C(=O)c1cc(=O)c2c(OCc3ccc(Br)cc3)cccc2o1 | 105 | 74.6 | 1110 | 95.9 | Active | 89 | > 2000 | Dose-dependent effect | 570 | Not Active | 80 | Active | Not Active |
| O=C(NCc1cn(CCc2c[nH]c3ccccc23)nn1)c1cc(=O)c2c(OCc3ccc(Br)cc3)cccc2o1 | 87 | 93.1 | 490 | 105.2 | Active | 86 | 250 | Dose-dependent effect | 460 |  |  |  |  |
| CN(CCc1c[nH]c2ccccc12)C(=O)c1cc(=O)c2cc(OCc3ccc(Br)cc3)ccc2o1 | 54 | 47.6 | 2580 | 79.4 | Not Active | 50 | > 2000 | Dose-dependent effect | 1670 |  |  |  |  |
| CN(CCc1c[nH]c2ccccc12)Cc1cc(=O)c2c(OCc3ccc(Br)cc3)cccc2o1.Cl | 46 | 57.4 | 1770 | 95.4 | Active | 104 | > 2000 | Dose-dependent effect | 1110 |  |  |  |  |

— ChEMBL document CHEMBL3108696, “Structure-activity relationships of chromone derivatives toward the mechanism of interaction with and inhibition of breast cancer resistance protein ABCG2” (J Med Chem, 2013)
